Only some compounds are listed: those with a hit (about 2.6% of all), similar ones and a draw of the others.
Myeloid diff MLP: compounds promoting myeloid differentiation; calls only at 10 µM; ER-HoxA9 myeloid progenitors, lysozyme-GFP differentiation, flow cytometry; AID 624256; 1% of 360,000 active;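 active = normalized GFP-positive differentiation at or above the plate's own cutoff, the solvent-only control mean plus 3 SD; inconclusive = no clear call, values can overlap the other calls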;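 note: cells exposed to compound for four days before flow analysis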
SKN-1 inh: C. elegans SKN-1 inhibition. inhibition, % at 21.8 µM. C. elegans VP596 Pgst-4::GFP/RFP ratio, acrylamide-induced, 24 h. 0.49% of 360,000 active. AID 624304;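 active = interference check ratio from 0.5 to 1.5 plus GFP to RFP signal ratio inhibition reaching or exceeding a fixed threshold, cut at about 30% in these data, passing the limit was not always enough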
T cell modulator: T cell immune modulation candidate; response (vesicle binding), % at 7 µM; 0.068% of 330,000 active; 2C CD8+ T cell-vesicle binding, flow cytometry; hits give low values;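 active = response, share of CD8 T cells binding vesicles, and their 90th percentile fluorescence all below set limits, cut at about 80% in these data, passing the limit was not always enough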;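 note: values below 100% mean blocked vesicle binding to the CD8+ T cells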
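Benchmarks: naked versus QL9-loaded vesicles / Assay system: purified 2C TCR transgenic mouse naive CD8+ T cells / Technique: high-throughput flow cytometry with anti-B7-1 and anti-CD8 staining / Timing: Cell–vesicle co-incubation 1.5 h at 37 °C, staining 20 min on ice / Read-out: percent CD8+ FL2 mean versus row control / Probe or stimulus: QL9-loaded Drosophila micro-vesicles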
Rce1 inh: yeast Ras-converting enzyme inhibition; 0.27% of 290,000 active; yeast membranes, quenched prenylated peptide cleavage fluorescence; calls only; Q03530;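 active = fall in fluorescence gain of 50% or more versus controls, with final raw signal at or below 3038400; inconclusive = same 50% fall but final raw signal above 3038400; inactive = fall in fluorescence gain under 50%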;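 note: plate controls were neutral control wells for no effect and wells lacking membranes for full effect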
GRK2 aptamer HTS: inhibitors of human GRK2 displacing RNA aptamer; P25098; bead flow cytometry, FAM-aptamer displacement from GRK2; inhibition of aptamer binding, % at 10 µM; 0.59% of 330,000 active; AID 488847;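 active = inhibition of aptamer binding above 40%, roughly 3 SD of noise, on plates passing a quality check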;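 note: median bead fluorescence of bound FAM aptamer so fluorescent compounds give negative values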
Target sequence (P25098 whole entry, looked up): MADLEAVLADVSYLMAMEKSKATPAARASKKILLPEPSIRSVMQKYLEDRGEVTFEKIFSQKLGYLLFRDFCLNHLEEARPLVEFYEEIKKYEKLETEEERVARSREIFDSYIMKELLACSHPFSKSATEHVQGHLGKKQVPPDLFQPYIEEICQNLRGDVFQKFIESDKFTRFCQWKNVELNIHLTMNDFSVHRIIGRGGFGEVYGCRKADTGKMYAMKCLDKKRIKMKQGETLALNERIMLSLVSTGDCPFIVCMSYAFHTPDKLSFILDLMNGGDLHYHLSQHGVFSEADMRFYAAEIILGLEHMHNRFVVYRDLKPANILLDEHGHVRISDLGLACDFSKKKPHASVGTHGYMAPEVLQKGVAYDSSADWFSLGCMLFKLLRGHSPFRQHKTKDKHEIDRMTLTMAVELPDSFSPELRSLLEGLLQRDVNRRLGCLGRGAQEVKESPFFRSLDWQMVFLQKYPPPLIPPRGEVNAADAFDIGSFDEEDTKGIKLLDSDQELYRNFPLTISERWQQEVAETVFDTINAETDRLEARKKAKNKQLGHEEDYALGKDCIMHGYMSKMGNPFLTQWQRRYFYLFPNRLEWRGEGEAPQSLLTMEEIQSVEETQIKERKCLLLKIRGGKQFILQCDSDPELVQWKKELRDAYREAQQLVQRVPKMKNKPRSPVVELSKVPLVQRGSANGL
Rin1-Abl PPI inh: human Rin1-Abl interaction inhibition; P00519+Q13671; TR-FRET Rin1/Abl binding, biochemical; 0.4% of 360,000 active; inhibition, % at 7.35 µM; AID 588664; in the data active = inhibition above about 5%, passing the limit was not always enough
Starred values were filed as active, the others as inactive; i = inactive; ? = inconclusive; · = no result shown; + = active, no number.

SMILES	Myeloid diff MLP	SKN-1 inh	T cell modulator	Rce1 inh	GRK2 aptamer HTS	Rin1-Abl PPI inh
CCOC(=O)C1=C(COC(=O)c2cc(S(=O)(=O)N(C)C)ccc2C)NC(=O)NC1C (centres undefined)	i	2.4	362.1	·	2.0	-2.1
CCOC(=O)c1c(C2CC2)csc1NC(=O)COC(=O)c1cc(OC)c(OC)cc1[N+](=O)[O-]	i	6.5	299.7	·	9.0	-2.3
COC(=O)CSc1nnc(-c2ccccn2)n1N	i	14.3	352.9	i	0.0	-1.8
Cn1c(C(=O)NN)cc2cc(OCc3ccccc3)ccc21	+	-17.2	497.1	i	1.0	-2.1
Cc1cc(-c2csc(NC(=O)c3ccc(=O)[nH]c3)n2)c(C)n1Cc1ccco1	i	-5.6	148.5	i	1.0	8.3*
COc1ccc(-c2nnc(-c3ccc(Br)o3)o2)cc1OC	i	35.9*	467.8	i	0.0	-10.6
COc1cc(C(=O)NC(C)c2cnn(-c3ccccc3C)c2C)cc(OC)c1OC (centres undefined)	i	6.2	192.4	i	0.0	0.3
COCCCN(C(=O)C1=COCCO1)c1c(N)n(Cc2ccccc2)c(=O)[nH]c1=O	i	2.2	·	·	·	1.5
O=C1C=CC2(C=C1)O[C@H](Cc1ccccc1)[C@@H](Cc1ccccc1)O2	+	4.0	·	·	·	1.5
Cc1cccn2c(=O)nc(SCC(=O)Nc3ccc4c(c3)OCCO4)nc12	i	-16.4	225.1	i	2.0	3.1
CC(=O)NN1C(=O)c2ccccc2NC1c1ccoc1 (centres undefined)	i	-1.7	446.1	+	0.0	0.5
CCN(CC)c1ccc(C(=O)NN)cc1	+	1.5	201.7	i	3.0	2.4
CN1CCN(Cc2c(C(=O)N/N=C/c3cccc(Br)c3)nnn2-c2nonc2N)CC1	i	10.9	166.6	+	0.0	1.5
O=C(O)c1ccccc1-c1ccccc1C(=O)Nc1ccc2c(c1)C(=O)c1ccccc1-2	i	15.9	·	·	·	0.1
CC1=NN(c2ccccc2)C(=O)C1/C=C1\NC(=S)NC1=O (centres undefined)	i	14.2	348.9	i	1.0	2.9
NNC(=O)c1cc2c(N3CCC(Cc4ccccc4)CC3)ncnc2s1	+	1.5	213.0	i	2.0	-1.4
CC(C)C[C@H](NC(=O)[C@@H]1Cc2ccccc2CN1C(=O)OC(C)(C)C)C(=O)NCC1CCC(C(=O)O)CC1 (some centres undefined)	i	-0.9	431.6	i	2.0	-3.2
CN1CCN(CCCNC(=O)c2cc3c(=O)n(C)c4ccccc4c3s2)CC1	i	5.0	335.4	+	0.0	-8.4
COCCn1c(SCc2cccc([N+](=O)[O-])c2)nc2ccccc2c1=O	i	14.1	198.5	i	0.0	2.8
Clc1ccc(N2CCN(c3cnc4ccccc4n3)CC2)cc1	i	33.0	527.1	i	0.0	-1.6
Cc1cccc(CN2CCc3c([nH]c4ccccc34)C2)c1	i	-0.4	556.0	i	0.0	0.3
O=[N+]([O-])c1cccc2ccc(/C=C/c3ccc(F)cc3)nc12	i	36.5*	319.3	i	0.0	-3.0
CCOC1=C2[C@H](c3ccc(CC)cc3)N(S(=O)(=O)c3ccc(C)cc3)C[C@H]2n2c(=O)n(-c3ccccc3)c(=O)n2C1	i	16.5	·	·	·	-1.8
COc1ccc(OC)c(S(=O)(=O)NC(=O)C2(C)CCN2C(=O)c2ccco2)c1 (centres undefined)	i	10.3	·	·	·	-4.3
Cc1cc(-c2csc(NC(=O)c3ccc(=O)n(C)n3)n2)c(C)n1CC1CCCO1 (centres undefined)	i	38.6*	400.4	i	3.0	5.7
SMILES	Myeloid diff MLP	SKN-1 inh	T cell modulator	Rce1 inh	GRK2 aptamer HTS	Rin1-Abl PPI inh
CC(C)C(=O)NCCc1nc(-c2ccccc2Cl)no1	i	35.9*	686.2	i	0.0	-1.9
Clc1cccc(CSc2ncn(-c3ccccc3)n2)c1	i	49.2*	435.3	·	0.0	-4.5
Cc1ccc(S(=O)(=O)CC(=O)Nc2nccs2)cc1	i	14.8	518.0	i	1.0	-0.2
CCN(CC)CCNC(=O)CSc1c2c(nc3cc(Cl)ccc13)CCCC2	i	-7.2	581.8	+	0.0	-7.0
CCOCCCNc1nc2c(C)cccn2c(=O)c1/C=C1\SC(=S)N(CC(C)C)C1=O	+	12.8	403.5	i	0.0	1.2
COc1ccc(C[C@@H]2OC3(C=CC(=O)C=C3)O[C@H]2Cc2ccc(OC)cc2)cc1	+	-1.4	·	·	·	5.6
Cc1cc2c(NCCc3ccccc3)ncnc2s1	+	-10.6	124.5	i	0.0	-0.8
COc1cc(-c2cnc3c(NC(C)=O)cc(-c4cccc(C(=O)NCCO)c4)cn23)cc(OC)c1OC	i	-3.9	·	·	·	-2.1
Cc1ccc(S(=O)(=O)CCC(=O)NC2CCCCC2)cc1	i	10.8	317.5	·	0.0	-0.2
CCn1c(=S)sc2c(=O)[nH]c(SCC(=O)Nc3cc(OC)ccc3OC)nc21	i	-12.1	167.4	i	0.0	-1.7
COc1cc(/C=C2/SC(=Nc3ccc(O)cc3)NC2=O)cc(OC)c1O	+	0.5	193.1	i	2.0	-4.9
COc1ccc(-n2c(=O)c(CCC(=O)N3CCN(c4cccc(OC)c4)CC3)nc3ccccc32)cc1	i	16.0	·	·	·	-0.4
COn1c(-c2ccc(Cl)cc2)nc2ccc(Cl)cc21	i	87.4*	269.6	i	2.0	-2.0
Cc1ccc(SCC(=O)NNC(=O)c2cncc(Br)c2)cc1	i	5.5	470.8	·	1.0	-0.3
Cc1c(F)cccc1NC(=O)CCC(=O)O	i	-12.3	182.3	i	2.0	-1.0
COc1cccc(-c2nc3nc(C)cc(C)n3c2NCc2ccccc2)c1	i	7.6	·	·	·	·
O=C(N[C@H]1C/C=C\C[C@@H](CC(=O)N(CCO)Cc2ccccc2)C(=O)NC[C@H](c2ccccc2)OC1=O)OCC1c2ccccc2-c2ccccc21	+	-32.6	261.8	·	0.0	1.2
CCOC(=O)C1=C(C)N=C2SCCC(=O)N2[C@@H]1c1cccs1	i	-0.2	249.4	i	1.0	-0.4
COc1ccc(CC(=O)OCC(=O)Nc2ccc(Br)cc2)cc1	i	6.9	559.1	+	0.0	-0.7
COc1ccc(Br)cc1/C=N/NC(=O)c1ccc(COc2ccc3c(c2)CCC3)o1	+	15.9	352.2	i	0.0	-2.4
O=C(NCCc1ccccc1)Nc1ccc2c(c1)OCO2	i	-0.5	178.9	i	8.0	2.6
Cc1ccc(Cl)c2c1NC(=O)C2=O	i	7.3	0.0*	·	1.0	-7.4
CCOC(=O)N1CCN(C(=O)C[C@@H]2C[C@@]3(C(=O)OCC)CCC=C3N(Cc3ccccc3)C2=O)CC1	i	-0.4	·	·	·	·
NC(=O)[C@H]1CC2(CC(c3cccc(NC(=O)COc4ccc(Cl)cc4)c3)=NO2)CN1C(=O)C(c1ccccc1)c1ccccc1 (some centres undefined)	i	1.4	i	+	2.0	2.7
Cc1ccc(C(c2cc(Cl)c3cccnc3c2O)N2CCN(C)CC2)cc1 (centres undefined)	?	-9.5	182.7	i	0.0	3.3

High-throughput results (PubChem BioAssay)
